DENV2 CPE: inhibitors of DENV2 cytopathic effect, primary screen, cell-based, plate reader, single concentration | DENV2-infected cells, cytopathic effect rescue | CPE inhibition, % at 9.99 µM | 350,000 compounds, 1.7% hits; in the data active = CPE inhibition above about 20%, passing the limit was not always enough; inconclusive = no clear call, values can overlap the other calls; tested in BHK-21 cells;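 note: 0% = median of neutral control wells and 100% = median of positive control wells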
SIRT5 inh: SIRT5 desuccinylase inhibitors, primary screen, biochemical, fluorescence imaging, single point, set 5; NAD-dependent protein deacylase sirtuin-5, mitochondrial (Homo sapiens), Q9NXA8; Purified SirT5, succinyl-peptide AMC, trypsin-coupled fluorescence; inhibition, % at 15 µM; 330,000 compounds, 1.1% hits; in the data active = inhibition above about 15%; inconclusive = no clear call, values can overlap the other calls
Target sequence (Q9NXA8 whole entry, looked up): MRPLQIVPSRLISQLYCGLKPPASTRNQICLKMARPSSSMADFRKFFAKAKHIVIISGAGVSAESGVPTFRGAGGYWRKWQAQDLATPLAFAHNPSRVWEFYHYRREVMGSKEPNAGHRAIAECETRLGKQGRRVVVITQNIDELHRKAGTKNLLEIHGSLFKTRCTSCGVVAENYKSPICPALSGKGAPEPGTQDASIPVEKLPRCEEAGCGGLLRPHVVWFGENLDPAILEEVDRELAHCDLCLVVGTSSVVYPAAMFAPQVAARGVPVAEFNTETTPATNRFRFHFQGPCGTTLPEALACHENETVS
E-sel inducer: E-selectin induction in HUVECs, primary screen, imaging, HUVEC, immunofluorescence imaging, single point; activation, % at 7.58 µM; P16581; normalized: neutral wells 0, TNF-alpha wells 100; AID 686992, 2013; 260,000 compounds, 0.37% hits;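 active = mean E-selectin-positive cell signal at least 10% of the positive control, reached in at least 60% of replicates, without over 20% cell loss; inconclusive = no rule given, readout overlaps actives, possibly toxicity-flagged; inactive = the rest, including those meeting only one limit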
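Test system – human umbilical vein endothelial cells (HUVEC), E-selectin induction · Input – 3,000 HUVEC seeded per well · Buffer or medium – EGM-2, gelatin · Compound dosing – single-point compound dose · Detection – immunofluorescence imaging · Measure – percent E-selectin-positive cells · Controls – TNF-alpha high, DMSO low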
Starred values were filed as active, the others as inactive; ? = inconclusive; nt = not tested or not shown; ! = not confirmed by another sample. Rows were chosen to be rich in hits. Some 2.9% of all compounds tested hit in one or more screens of this group.

SMILES | DENV2 CPE | SIRT5 inh | E-sel inducer
C[C@@H]1CN([C@@H](C)CO)C(=O)c2cc(NC(=O)Cc3ccccc3)ccc2O[C@@H](C)CCCCO[C@@H]1CN(C)CC1CCCCC1 | 25.7* | 1.3 | -0.6
C[C@H]1CCCCO[C@@H](CN(C)Cc2ccc3c(c2)OCO3)[C@@H](C)CN([C@@H](C)CO)C(=O)c2cc(N(C)C)ccc2O1 | 6.6 | -5.8 | nt
c1ccc(-c2csc(-c3cccnc3)n2)cc1 | 0.8 | -2.4 | 0.4
O=C(Nc1ccc(Cl)cc1)N[C@H]1CC[C@H](CCNC(=O)c2ccccc2F)O[C@H]1CO | 6.3 | 3.0 | -0.5
O=C(Cc1cccc(NC(=O)C2CCCN(C(=O)C3CCCCC3)C2)c1)Nc1ccc(C(=O)N2CCCCC2)cc1 (configuration not stated) | 4.0 | -0.4 | -0.1
CC(OC(=O)/C=C/c1ccccc1)C(=O)Nc1ccc2c(c1)OCCO2 (configuration not stated) | 14.2 | 19.8* | 4.0
O=C(COC(=O)/C=C/c1ccc(F)cc1)Nc1ccc(Cl)cn1 | -11.0 | -4.4 | nt
CCOc1ccc(/C=C2\SC(=S)NC2=O)cc1OC | -1.9 | 3.2 | nt
CCOc1ccc(C2/C(=C(/O)c3ccc4c(c3)CC(C)O4)C(=O)C(=O)N2CCCn2ccnc2)cc1OCC (configuration not stated) | 0.5 | 0.3 | nt
O=C(c1ccccc1)c1ccc(C(=O)N2CCN(c3ccc(O)cc3)CC2)cc1 | -3.7 | -1.0 | -0.1
CC1CN(C(=O)Nc2ccc(Br)cc2Cl)CC(C)O1 (configuration not stated) | 4.3 | 66.5* | nt
Cc1ccc2c(CC(=O)OC(C)C(=O)Nc3ncc(Cl)cc3Cl)coc2c1 (configuration not stated) | 78.7* | 8.4 | nt
C[C@@H]1CCCCO[C@H](CN(C)S(=O)(=O)c2ccc(F)cc2)[C@@H](C)CN([C@H](C)CO)C(=O)c2cc(NS(=O)(=O)c3cn(C)cn3)ccc2O1 | 22.9* | -2.4 | nt
Cc1ccc(S(=O)(=O)Nc2ccc3c(c2)C(=O)N([C@@H](C)CO)C[C@@H](C)[C@@H](CN(C)CC2CC2)OCCCC[C@@H](C)O3)cc1 | 62.7*! | 0.1 | 0.1
CCCN(CC1CC1)C(=S)Nc1ccc(C(C)=O)cc1 | -0.1 | -1.9 | 5.6
CN1C(=O)c2cc(NC(=O)NCc3ccccc3)ccc2OC[C@@H]2O[C@H](CC(=O)O)CC[C@H]21 | 5.1 | -1.4 | 0.0
O=C(NCCO)c1cc2c([nH]c3ccccc32)c(-c2ccccc2)n1 | 0.6 | -7.8 | nt
COc1ccc(CC(=O)NC(C)c2nnc(SCC(=O)c3ccc(OC)cc3)n2C)cc1 (configuration not stated) | 5.1 | -1.8 | nt
C[C@@H]1CN([C@H](C)CO)C(=O)c2cccc(NC(=O)c3ccc(-c4nccs4)cc3)c2O[C@@H]1CN(C)C(=O)Nc1cccc2ccccc12 | 4.3 | 1.8 | nt
O=C(Nc1cccc(-c2cn3ccccc3n2)c1)c1cc2ccccc2oc1=O | 14.9 | 19.4* | nt
COc1ccc(-c2nc(CN3CCC(C(=O)NCC4CCCO4)CC3)c(C)o2)cc1OC (configuration not stated) | -3.1 | -2.1 | nt
CC(C)NC(=O)N(C)C[C@H]1Oc2ccc(NS(C)(=O)=O)cc2C(=O)N([C@H](C)CO)C[C@@H]1C | -9.3 | 7.6 | nt
CN(C[C@@H]1N[C@@H](CO)[C@@H]1c1ccc(C2=CCCCC2)cc1)S(C)(=O)=O | -1.7 | nt | 0.1
Cc1ccc(S(=O)(=O)N(C)C[C@H]2OCCCC[C@@H](C)Oc3ccc(NS(=O)(=O)c4ccc(Cl)cc4)cc3C(=O)N([C@H](C)CO)C[C@@H]2C)cc1 | -3.4 | 17.1* | 0.0
CCCCCCCCCCCCCCCC[N+](C)(C)CC | -7.4 | 7.3 | 1.6
SMILES | DENV2 CPE | SIRT5 inh | E-sel inducer
OC[C@@H]1[C@@H](c2ccccc2)C2(CN(Cc3nccs3)C2)N1Cc1cccnc1 | 84.4* | 11.5 | -0.1
C[C@H](CO)N1C[C@H](C)[C@H](CN(C)CC2CCCCC2)OCCCC[C@H](C)Oc2ccc(NC(=O)CCC(F)(F)F)cc2C1=O | -6.6 | nt | 2.6
CCC(=O)Nc1ccc2c(c1)C(=O)N(C)[C@H]1CC[C@H](CC(=O)O)O[C@H]1CO2 | -1.4 | -8.2 | 0.2
CN1c2ccc(-c3cccc(F)c3)cc2[C@@H]2[C@@H](CCN2C(=O)Cc2cccnc2)[C@H]1CO | -1.0 | -8.2 | -0.5
Cc1noc(C)c1NC(=O)N(C)C[C@H]1Oc2c(NC(=O)c3ccc(-c4nccs4)cc3)cccc2C(=O)N([C@@H](C)CO)C[C@H]1C | 24.3* | -1.3 | nt
O=S(=O)(Cc1ccccc1)NCC[C@H]1CC[C@@H](NS(=O)(=O)c2ccccc2)[C@H](CO)O1 | -11.3 | -1.3 | -0.3
CCN(CC)S(=O)(=O)c1ccc2c(c1)nc(CCC(=O)OCC(=O)Nc1cc(OC)cc(OC)c1)n2C | -9.8 | nt | nt
C[C@H](CO)N1C[C@H](C)[C@@H](CN(C)S(=O)(=O)c2ccccc2)Oc2ccc(NC(=O)Nc3ccc(C(F)(F)F)cc3)cc2C1=O | 0.4 | 12.5 | 430.8*!
CCCCCC(=C/c1ccccc1)/C=N/Nc1ccc(S(=O)(=O)N2CCOCC2)cc1[N+](=O)[O-] | 32.2* | nt | -0.6
CC(C)(CO)CN1CCC(n2nccc2NC(=O)C2CCCC2)CC1 | 1.0 | 1.8 | nt
Cc1ccc(NC(=O)c2cc(C)nn2-c2ccccc2)cc1 | -5.5 | 2.9 | 0.0
O=C(NC1CCCCC1)C(c1ccco1)N(C(=O)c1csnn1)c1ccccc1 (configuration not stated) | -4.8 | 1.9 | nt
C[C@@H]1CN([C@H](C)CO)C(=O)c2cccc(NS(=O)(=O)c3ccc(F)cc3)c2O[C@@H]1CN(C)S(=O)(=O)c1cccs1 | 11.8 | 4.6 | 35.6*
O=C1CNC[C@@H]2[C@H](c3ccc(C4=CCCC4)cc3)[C@H](CO)N12 | -3.6 | 5.6 | 0.3
OC[C@@H]1[C@@H](c2ccccc2)C2(CN(Cc3cccnc3)C2)N1Cc1cccnc1 | 5.0 | 1.1 | 0.1
Cn1ncc([N+](=O)[O-])c1C(=O)Nc1ccccc1 | 1.1 | 0.7 | -0.1
CN1C[C@@H]2[C@H](c3ccccc31)[C@@H](CO)N2C(=O)C1CCOCC1 | 15.1 | 1.9 | 0.3
Cc1ccc(S(=O)(=O)NCC[C@@H]2CC[C@@H](NC(=O)c3cccc(F)c3)[C@@H](CO)O2)cc1 | -2.2 | -1.4 | -0.5
C[C@H](CO)N1C[C@H](C)[C@H](CN(C)C)Oc2c(NC(=O)c3cnccn3)cccc2C1=O | 7.6 | -7.4 | nt
CCOC(=O)C1CCN(C(=O)CSc2cc(=O)n(CC)c3ccccc23)CC1 | nt | -3.5 | nt
COc1ccc(S(=O)(=O)Nc2ccc3c(c2)C(=O)N([C@H](C)CO)C[C@@H](C)[C@H](CN(C)S(=O)(=O)c2ccccc2)OCCCC[C@H](C)O3)cc1 | 2.6 | 25.2* | 0.0
C[C@@H]1CCCCO[C@H](CN(C)C(=O)Nc2ccc(F)cc2)[C@H](C)CN([C@@H](C)CO)C(=O)c2cc(NC(=O)Nc3ccc(F)cc3)ccc2O1 | 10.2 | 6.8 | nt

Screening data (PubChem BioAssay)
